Reference: ChEMBL document CHEMBL1124765, “Synthesis and biological properties of novel phosphotriesters: a new approach to the introduction of biologically active nucleotides into cells” (J Med Chem, 1990)
In brackets after ≈: the same amount, converted by molar mass.

What was measured:
[1] = pKa value was determined; format: physicochemical
Mus musculus [2] = assay: Topical treatment of intracutaneous HSV-1(KOS) herpes simplex virus type 1 infection of Nu/nu mice for mean day of appearance of skin lesions and/or paralysis of the hind legs at 0.3% concentration (v/v in DMSO); format: functional
Summary of the method: (§1)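 Inocula were TK⁻ HSV-1 at 10⁶ CCID50/0.05 mL or HSV-1 KOS at 10^4.7 PFU/0.05 mL. Test formulations in DMSO were applied topically four times daily for 5 days, starting at infection. Skin lesions, hind-leg paralysis and death were recorded daily for 28 (KOS) or 49 (TK⁻) days, with five mice per group.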

Mus musculus [3] = assay: Topical treatment of intracutaneous HSV-1(KOS) herpes simplex virus type 1 infection of Nu/nu mice for mean day of appearance of skin lesions and/or paralysis of the hind legs at 1% concentration (v/v in DMSO); format: functional; summary of the method: as §1
Mus musculus [4] = assay: Topical treatment of intracutaneous HSV-1(KOS) herpes simplex virus type 1 infection of Nu/nu mice for mean day of appearance of skin lesions and/or paralysis of the hind legs at 3% concentration (v/v in DMSO); format: functional; summary of the method: as §1
Mus musculus [5] = assay: Topical treatment of intracutaneous TK- herpes simplex virus type 1 of strain VMW 1837 infection of Nu/nu mice for mean day of appearance of skin lesions and/or paralysis of the hind legs at 0.3% concentration (v/v in DMSO); format: functional; summary of the method: as §1
Mus musculus [6] = assay: Topical treatment of intracutaneous TK- herpes simplex virus type 1 of strain VMW 1837 infection of Nu/nu mice for mean day of appearance of skin lesions and/or paralysis of the hind legs at 1% concentration (v/v in DMSO); format: functional; summary of the method: as §1
Mus musculus [7] = assay: Topical treatment of intracutaneous TK- herpes simplex virus type 1 of strain VMW 1837 infection of Nu/nu mice for mean day of appearance of skin lesions and/or paralysis of the hind legs at 3% concentration (v/v in DMSO); format: functional; summary of the method: as §1
Oryctolagus cuniculus = species: Oryctolagus cuniculus; assay: Evaluated for the minimum cytotoxic concentration (MCC) upon preincubation of rabbit kidney cells in medium containing 10% fetal calf serum at 37 degree Celsius for 24 hr; format: functional; conditions: Oryctolagus cuniculus, kidney; read-out: MCC
Summary of the method: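 Primary rabbit kidney cell cultures were exposed to compounds, some preincubated 24 h at 37 °C in medium with 10% fetal calf serum. The minimum cytotoxic concentration was the level causing a microscopically detectable change in normal cell morphology.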

Human alphaherpesvirus 1 [8] = assay: Evaluated for the minimum inhibitory concentration (MIC) in primary rabbit kidney (PRK) by 50% against TK- herpes simplex virus type 1 (TK- HSV-1) with strain VMW 1837; format: functional
Summary of the method: (§2)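 Confluent primary rabbit kidney cell monolayers were infected with 100 CCID50 of virus. After 1 h adsorption, residual virus was removed and cells were incubated with serial compound concentrations. Cytopathogenicity was scored once it reached completion in untreated infected controls. The endpoint was the concentration reducing virus-induced cytopathogenicity by 50%.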

Vaccinia virus = assay: Evaluated for the minimum inhibitory concentration (MIC) in primary rabbit kidney (PRK) by 50% against vaccinia virus; format: functional; conditions: Orthopoxvirus vaccinia; summary of the method: as §2
Human alphaherpesvirus 1 [9] = assay: Evaluated for the minimum inhibitory concentration (MIC) in primary rabbit kidney (PRK) by 50% against TK- herpes simplex virus type 1 (TK- HSV-1) with strain B2006; format: functional; summary of the method: as §2
Human alphaherpesvirus 1 [10] = assay: Evaluated for the minimum inhibitory concentration (MIC) in primary rabbit kidney (PRK) by 50% against herpes simplex virus type-1 (HSV-1) with strains KOS; format: functional
Summary of the method: (§3)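 Confluent primary rabbit kidney cell cultures infected with 100 CCID50 virus; after 1 h adsorption residual virus removed and cells incubated with varying compound concentrations. Cytopathogenicity scored when complete in infected untreated controls; MIC = concentration reducing virus-induced cytopathogenicity by 50%. Compounds tested as such or after preincubation in medium with 10% fetal calf serum, 24 h, 37 °C.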

Human alphaherpesvirus 1 [11] = assay: Evaluated for the minimum inhibitory concentration (MIC) in primary rabbit kidney (PRK) by 50% against herpes simplex virus type-1 (HSV-1) with strains McIntyre; format: functional; summary of the method: as §3
Human alphaherpesvirus 2 [12] = assay: Evaluated for the minimum inhibitory concentration (MIC) in primary rabbit kidney (PRK) by 50% against herpes simplex virus type-2 (HSV-2) with strains 196; format: functional; summary of the method: as §3
Human alphaherpesvirus 2 [13] = assay: Evaluated for the minimum inhibitory concentration (MIC) in primary rabbit kidney (PRK) by 50% against herpes simplex virus type-2 (HSV-2) with strains G; format: functional; summary of the method: as §2
Human alphaherpesvirus 2 [14] = assay: Evaluated for the minimum inhibitory concentration (MIC) in primary rabbit kidney (PRK) by 50% against herpes simplex virus type-2 (HSV-2) with strains Lyons; format: functional; summary of the method: as §3
[15] = tested on: Vesicular stomatitis virus; assay: Evaluated for the minimum inhibitory concentration (MIC) in primary rabbit kidney (PRK) by 50% against vesicular stomatitis virus; format: functional; summary of the method: as §2
Human alphaherpesvirus 1 [16] = assay: Evaluated for the minimum inhibitory concentration (MIC) in primary rabbit kidney (PRK) by 50% against herpes simplex virus type-1 (HSV-1) with strains F; format: functional; summary of the method: as §3

## CC(=O)O[C@H]1C[C@H](n2cc(C)c(=O)[nH]c2=O)O[C@@H]1COP(=O)(OC[C@H]1O[C@@H](n2cc(C)c(=O)[nH]c2=O)C[C@@H]1OC(C)=O)Oc1ccc(S(C)(=O)=O)cc1
[1]
  pKa: 7.83

## CC(=O)O[C@H]1C[C@H](n2cc(C)c(=O)[nH]c2=O)O[C@@H]1COP(=O)(OC[C@H]1O[C@@H](n2cc(C)c(=O)[nH]c2=O)C[C@@H]1OC(C)=O)Oc1ccc(Cl)cc1
[1]
  pKa: 9.38

## CC(=O)O[C@H]1C[C@H](n2cc(C)c(=O)[nH]c2=O)O[C@@H]1COP(=O)(OC[C@H]1O[C@@H](n2cc(C)c(=O)[nH]c2=O)C[C@@H]1OC(C)=O)Oc1ccc([N+](=O)[O-])cc1
[1]
  pKa: 7.16

## O=c1[nH]c(=O)n([C@H]2C[C@H](O)[C@@H](CO)O2)cc1/C=C/Br [BRIVUDINE]
Mus musculus [2]
  Mean day appearance of lesions: 6.2
Mus musculus [3]
  Mean day appearance of lesions: 9.4
Mus musculus [4]
  Mean day appearance of lesions: 9.4
Mus musculus [5]
  Mean day appearance of lesions: 8.8
Mus musculus [6]
  Mean day appearance of lesions: 9.7
Mus musculus [7]
  Mean day appearance of lesions: 10.8
Oryctolagus cuniculus
  MCC: > 400 µg/mL
Human alphaherpesvirus 1 [8]
  MIC: 300 µg/mL (≈ 901 µM)
Vaccinia virus
  MIC: 7 µg/mL (≈ 21 µM)
Human alphaherpesvirus 1 [9]
  MIC: 200 µg/mL (≈ 600 µM)
Human alphaherpesvirus 1 [10]
  MIC: 0.02 µg/mL (≈ 0.06 µM)
Human alphaherpesvirus 1 [11]
  MIC: 0.02 µg/mL (≈ 0.06 µM)
Human alphaherpesvirus 2 [12]
  MIC: 150 µg/mL (≈ 450 µM)
Human alphaherpesvirus 2 [13]
  MIC: 4 µg/mL (≈ 12 µM)
Human alphaherpesvirus 2 [14]
  MIC: 40 µg/mL (≈ 120 µM)
[15]
  MIC: > 400 µg/mL
Human alphaherpesvirus 1 [16]
  MIC: 0.02 µg/mL (≈ 0.06 µM)

## CC(=O)O[C@H]1C[C@H](n2cc(C)c(=O)[nH]c2=O)O[C@@H]1COP(=O)(OC[C@H]1O[C@@H](n2cc(C)c(=O)[nH]c2=O)C[C@@H]1OC(C)=O)Oc1cc(Cl)ccc1Cl
[1]
  pKa: 7.5
